The source made the active and inactive calls. No cut-off for these calls is given here.
Key:
[1] = target: T1, Poly [ADP-ribose] polymerase 1 (Homo sapiens, UniProt P09874); assay: Inhibition of PARP-1 in human HeLa cells incubated for 18 hrs in presence of H2O2; type: cell-based
[2] = target: T1, Poly [ADP-ribose] polymerase 1; assay: Inhibition of human PARP-1 catalytic domain (662 to 1011 residues) expressed in Escherichia coli BL21(DE3) cells pre-incubated for 30 mins before addition of activated DNA and NAD by fluorescence based assay
[3] = target: Poly [ADP-ribose] polymerase 2 (Homo sapiens, UniProt Q9UGN5); assay: Inhibition of PARP-2 (unknown origin) pre-incubated for 30 mins before addition of activated DNA and NAD by chemiluminescent assay
Sequence of Poly [ADP-ribose] polymerase 2 (Q9UGN5 whole entry): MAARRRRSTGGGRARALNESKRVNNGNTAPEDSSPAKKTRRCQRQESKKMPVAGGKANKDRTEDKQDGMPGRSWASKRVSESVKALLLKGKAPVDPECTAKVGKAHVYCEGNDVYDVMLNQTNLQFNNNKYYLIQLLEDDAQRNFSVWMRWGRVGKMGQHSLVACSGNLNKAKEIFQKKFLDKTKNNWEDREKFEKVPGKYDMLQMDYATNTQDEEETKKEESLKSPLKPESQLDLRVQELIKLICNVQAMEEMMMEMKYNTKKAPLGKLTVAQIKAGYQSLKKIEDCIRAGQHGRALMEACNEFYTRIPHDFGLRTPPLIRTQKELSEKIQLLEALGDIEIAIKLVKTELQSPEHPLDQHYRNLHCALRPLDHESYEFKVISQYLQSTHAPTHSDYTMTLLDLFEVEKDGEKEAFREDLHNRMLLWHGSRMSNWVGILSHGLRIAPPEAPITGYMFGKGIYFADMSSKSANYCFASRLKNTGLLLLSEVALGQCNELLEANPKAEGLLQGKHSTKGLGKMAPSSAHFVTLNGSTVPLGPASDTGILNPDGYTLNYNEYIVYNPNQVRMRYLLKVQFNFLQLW

[4] = Clearance in rat at 5 mg/kg, po by LC-MS/MS analysis; type: ADME, organism-based; details: in vivo
hERG (KCNH2) = hERG (KCNH2) (Homo sapiens, UniProt Q12809); assay: Inhibition of human ERG activity at 20 uM by functional cellular assay
Sequence of hERG (KCNH2) (Q12809 whole entry): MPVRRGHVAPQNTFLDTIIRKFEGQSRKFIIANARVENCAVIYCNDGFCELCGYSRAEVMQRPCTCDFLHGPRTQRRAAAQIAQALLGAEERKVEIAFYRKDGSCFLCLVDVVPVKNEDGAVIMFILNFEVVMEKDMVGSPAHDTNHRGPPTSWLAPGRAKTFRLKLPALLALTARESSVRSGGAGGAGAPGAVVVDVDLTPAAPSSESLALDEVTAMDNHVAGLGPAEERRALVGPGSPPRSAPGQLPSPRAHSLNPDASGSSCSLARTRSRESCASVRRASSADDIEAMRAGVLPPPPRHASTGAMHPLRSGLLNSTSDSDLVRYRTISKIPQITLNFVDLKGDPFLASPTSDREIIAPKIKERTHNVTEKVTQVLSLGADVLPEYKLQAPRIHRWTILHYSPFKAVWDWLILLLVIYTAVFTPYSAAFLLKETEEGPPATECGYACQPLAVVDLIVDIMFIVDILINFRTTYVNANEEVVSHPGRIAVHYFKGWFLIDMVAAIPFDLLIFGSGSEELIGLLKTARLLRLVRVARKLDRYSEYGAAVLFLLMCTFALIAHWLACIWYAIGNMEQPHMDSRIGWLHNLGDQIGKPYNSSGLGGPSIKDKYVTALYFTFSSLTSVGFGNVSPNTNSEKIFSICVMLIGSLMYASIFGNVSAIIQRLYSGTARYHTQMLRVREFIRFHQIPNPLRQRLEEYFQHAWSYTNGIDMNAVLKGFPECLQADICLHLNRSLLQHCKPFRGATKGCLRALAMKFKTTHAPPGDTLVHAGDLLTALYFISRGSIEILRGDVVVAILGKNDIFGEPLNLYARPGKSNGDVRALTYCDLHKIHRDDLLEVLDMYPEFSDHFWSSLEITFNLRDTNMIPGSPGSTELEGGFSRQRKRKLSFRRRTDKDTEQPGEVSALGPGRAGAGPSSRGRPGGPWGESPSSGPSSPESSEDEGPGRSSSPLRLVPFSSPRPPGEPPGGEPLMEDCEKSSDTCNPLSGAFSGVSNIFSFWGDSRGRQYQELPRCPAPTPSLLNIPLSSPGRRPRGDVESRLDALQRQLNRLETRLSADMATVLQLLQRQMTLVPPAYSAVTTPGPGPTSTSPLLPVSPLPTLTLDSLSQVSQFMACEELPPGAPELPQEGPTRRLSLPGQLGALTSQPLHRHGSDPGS

[5] = Solubility of the compound; type: physicochemical
[6] = Clearance in mouse liver microsomes; type: ADME, Microsome; details: read-out: CLH
NCI-H209 [7] = assay: Antitumor activity against human NCI-H209 cells xenografted in BALB/c nude mouse assessed as tumor relapse at 50 mg/kg, po QD for 5 consecutive days at start of study and again 14 days later and measured after 48 days; type: functional, organism-based; details: time 19.0 day
In short: (§1)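 Female BALB/c nude mice are implanted subcutaneously with 1 × 10⁷ H209 cells in cold PBS. At ~175 mm³ they are randomized into four groups of 8. TMZ is given orally in 0.5% MC at 10 mL/kg, QD on days 1–5 and 15–19. Caliper tumor volume (0.5ab²) is measured twice weekly and reported as mean ± SEM.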

NCI-H209 [8] = assay: Antitumor activity against human NCI-H209 cells xenografted in BALB/c nude mouse assessed as inhibition of tumor growth at 50 mg/kg, po QD for 5 consecutive days at start of study and again 14 days later; type: functional, organism-based; details: time 19.0 day; in short: as §1
NCI-H209 [9] = assay: Antitumor activity against human NCI-H209 cells xenografted in BALB/c nude mouse assessed as PR rate at 50 mg/kg, po QD for 5 consecutive days at start of study and again 14 days later; type: functional; details: time 19 day; in short: as §1
[10] = AUC (0 to 24 hrs) in rat at 5 mg/kg, po by LC-MS/MS analysis; type: ADME, organism-based; set-up: time < 24 hr, route oral, dose 5 mg/kg; details: in vivo
[11] = Oral bioavailability in Sprague-Dawley rat at 5 mg/kg by LC-MS/MS analysis; type: ADME, organism-based; details: in vivo
In short: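 Pharmacokinetics in Sprague-Dawley rats, three per group. iv 2 mg/kg in 38% DMA in water; po 5 mg/kg. Plasma was protein-precipitated, diluted with water and analysed by LC-MS/MS using an acetonitrile/0.1% formic acid gradient. Values are means of three rats.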

MDA-MB-436 = assay: Antitumor activity against human MDA-MB-436 cells xenografted in BALB/c nude mouse assessed as inhibition of tumor growth at 25 to 50 mg/kg, po BID for 28 days followed by treatment was interruption and monitored for additional 2 months; type: functional, organism-based; details: dose 25-50 mg/kg, time 28.0 day
In short: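 Female 8-week-old BALB/c nude mice receive 5 × 10⁶ cells in PBS:Matrigel 1:1 subcutaneously in the right flank. […] Tumors are then monitored 2 more months. Caliper volume V = 0.5ab² is taken twice weekly.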

T1 sequence (P09874 whole entry, the tested form may be a part): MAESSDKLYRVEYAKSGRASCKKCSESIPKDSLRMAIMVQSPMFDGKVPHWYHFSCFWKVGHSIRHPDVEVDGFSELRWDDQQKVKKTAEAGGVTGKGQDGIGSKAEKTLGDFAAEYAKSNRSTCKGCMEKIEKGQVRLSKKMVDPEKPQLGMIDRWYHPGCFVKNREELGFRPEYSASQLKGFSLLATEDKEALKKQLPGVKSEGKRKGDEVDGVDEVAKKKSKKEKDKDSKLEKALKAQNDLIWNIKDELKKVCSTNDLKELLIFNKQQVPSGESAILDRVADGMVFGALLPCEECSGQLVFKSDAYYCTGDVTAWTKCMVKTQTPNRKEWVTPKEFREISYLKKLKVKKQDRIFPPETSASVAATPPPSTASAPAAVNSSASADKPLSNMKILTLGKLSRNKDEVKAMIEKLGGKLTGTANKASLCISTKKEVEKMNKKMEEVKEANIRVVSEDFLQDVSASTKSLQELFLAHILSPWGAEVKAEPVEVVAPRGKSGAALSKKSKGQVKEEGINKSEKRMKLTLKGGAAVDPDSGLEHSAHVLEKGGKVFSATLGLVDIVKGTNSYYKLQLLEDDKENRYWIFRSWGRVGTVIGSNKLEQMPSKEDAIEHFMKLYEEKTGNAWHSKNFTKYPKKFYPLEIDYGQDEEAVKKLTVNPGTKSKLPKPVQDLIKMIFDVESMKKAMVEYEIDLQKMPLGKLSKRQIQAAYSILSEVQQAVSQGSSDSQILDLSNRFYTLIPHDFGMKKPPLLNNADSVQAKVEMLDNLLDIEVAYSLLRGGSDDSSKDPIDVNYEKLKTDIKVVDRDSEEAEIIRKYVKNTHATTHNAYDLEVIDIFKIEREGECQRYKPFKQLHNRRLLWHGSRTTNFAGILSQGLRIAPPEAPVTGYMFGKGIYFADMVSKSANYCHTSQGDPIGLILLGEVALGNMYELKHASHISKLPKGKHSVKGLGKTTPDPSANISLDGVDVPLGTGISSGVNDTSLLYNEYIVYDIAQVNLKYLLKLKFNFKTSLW

Row | SMILES | EC50 [1] | IC50 [2] | inhibition at 20 µM (hERG (KCNH2)) | further results
1 | O=C1NN=C2CN(S(=O)(=O)C3CC3)Cc3[nH]c4cc(F)cc1c4c32 | 9.3 nM | 8 nM |  | 
2 | CC1(C)C(=O)C2=NNC(=O)c3cc(F)cc4[nH]c(c2c34)C1=O | 76.1 nM | 13.1 nM |  | 
3 | CC1CC2=NNC(=O)c3cc(F)cc4[nH]c(c2c34)C1 (stereo not drawn) | 2.7 nM | 4.9 nM |  | IC50 [3]: 1.3 nM
4 | CNCCn1c2c3c4c(cccc41)C(=O)NN=C3CC(C)(C)C2 | 0.5 nM | 7 nM |  | 
5 | CC12CCCN1Cc1[nH]c3cc(F)cc4c3c1C2=NNC4=O (stereo not drawn) | 54.7 nM | 73 nM |  | 
6 | NC1(C(=O)N2CC3=NNC(=O)c4cc(F)cc5[nH]c(c3c45)C2)CC1 | 22 nM | 9.9 nM |  | 
7 | CC1(C)C(C(=O)N2CC3=NNC(=O)c4cc(F)cc5[nH]c(c3c45)C2)C1(C)C | 16.6 nM | 17.9 nM |  | 
8 | O=C1NN=C2CN(C(=O)C3(c4ccccc4)CC3)Cc3[nH]c4cc(F)cc1c4c32 | 24.1 nM | 28.1 nM |  | CL/F [4]: 71 mL/min/kg
9 | CC(C)C1CC2=NNC(=O)c3cc(F)cc4[nH]c(c2c34)C1 (stereo not drawn) |  |  |  | IC50 [3]: 0.7 nM
10 | CCN(CC)CCn1c2c3c4c(cccc41)C(=O)NN=C3CC(C)(C)C2 |  |  | 95% | solubility [5]: Soluble
11 | CC1(C)CC2=NNC(=O)c3cc(F)cc4[nH]c(c2c34)C1 |  |  | 32% | 
12 | O=C1NN=C2CCCCc3[nH]c4cc(F)cc1c4c32 |  |  |  | IC50 [3]: 0.7 nM
13 | CC1(C)CC2=NNC(=O)c3cccc4c3c2c(n4CCO)C1 | 176 nM |  |  | 
14 | CC1(C)CC2=NNC(=O)c3cccc4c3c2c(n4CCN2CCCC2)C1 |  |  | 97% | solubility [5]: Soluble
15 | CN(C)CCn1c2c3c4c(cccc41)C(=O)NN=C3CC(C)(C)C2 |  |  | 77% | solubility [5]: Soluble; IC50 [3]: 0.3 nM
16 | O=C1NN=C2CN(C(=O)C3CC3)Cc3[nH]c4cccc1c4c32 |  |  | 12% | CL/F [4]: 114 mL/min/kg; CLint scaled [6]: 250 mL/min/kg
17 | CC1(C)CCc2[nH]c3cc(F)cc4c3c2C1=NNC4=O | 45.5 nM | 28.8 nM |  | 
18 | Cn1nnc2c(C(N)=O)ncn2c1=O [TEMOZOLOMIDE] |  |  |  | Activity (NCI-H209 [7]): inactive; TGI (NCI-H209 [8]): Active; Activity (NCI-H209 [9]): 13%
19 | CN(C)CCn1c2c3c4c(cc(F)cc41)C(=O)NN=C3CC(C)(C)C2 |  |  | 73% | solubility [5]: Soluble; IC50 [3]: 0.3 nM
20 | O=C1NN=C2CN(C(=O)[C@@H]3CCCN3)Cc3[nH]c4cc(F)cc1c4c32 | 11.7 nM | 6.6 nM |  | 
21 | CC1(C)CC2=NNC(=O)c3cccc4c3c2c(n4CCN2CCCCC2)C1 |  |  | 92% | solubility [5]: Soluble
22 | O=C1NN=C2CN(C(=O)C3(O)CC3)Cc3[nH]c4cc(F)cc1c4c32 | 3.5 nM | 4.7 nM |  | 
23 | CC(C)N1CC2=NNC(=O)c3cccc4[nH]c(c2c34)C1 |  |  | 39% | AUC(0-t) at 24 h [10]: 141 ng·h/mL; CL/F [4]: 114 mL/min/kg; CLint scaled [6]: 174 mL/min/kg; bioavailability [11]: 19%
24 | CC1(C(=O)N2CC3=NNC(=O)c4cc(F)cc5[nH]c(c3c45)C2)CC1 | 15.4 nM | 9.8 nM |  | 
25 | CN1CC2=NNC(=O)c3cc(F)cc4[nH]c(c2c34)C1 |  |  |  | CLint scaled [6]: 275 mL/min/kg
26 | O=C1NN=C2CC(c3ccccc3)Cc3[nH]c4cc(F)cc1c4c32 (stereo not drawn) |  |  |  | IC50 [3]: 1.8 nM
27 | CC(C)(N)C(=O)N1CC2=NNC(=O)c3cccc4[nH]c(c2c34)C1 |  |  | 43% | 
28 | O=C(c1cc(Cc2n[nH]c(=O)c3ccccc23)ccc1F)N1CCN(C(=O)C2CC2)CC1 [OLAPARIB] |  |  |  | TGI (MDA-MB-436): Active; bioavailability [11]: 10%
